Columns and labels:
Type in all cases: cell-based
RAW 264.7 cells [1] = experiment: IL-6 secretion by ELISA in LPS-stimulated macrophages; details: pre-treatment 24 h, then LPS 1 μg mL^−1 for 4 h; ELISA of supernatant
Procedure, shortened: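 RAW 264.7 macrophages (within passage 30) grown in DMEM with 10% FBS and 1% antibiotic-antimycotic at 37 °C, 5% CO2. Test compound at 25, 50 and 100 μM (legend: 0, 25, 50 μM) for 24 h, then LPS 1 μg mL⁻¹ for 4 h. Supernatant IL-6 measured by commercial ELISA kit. Three independent experiments, mean ± SD, compared with the LPS group.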

RAW 264.7 cells [2] = experiment: Intracellular ROS by DCFH-DA probe in LPS-stimulated macrophages; details: Mus musculus, RAW264.7, read-out: ROS inhibition rate
Procedure, shortened: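 RAW 264.7 macrophages (DMEM/10% FBS, 37 °C, 5% CO₂) pre-treated with test compound for 24 h, then stimulated with LPS 1 μg mL⁻¹ for 4 h. Cells harvested, loaded with DCFH-DA for 30 min at 37 °C in the dark, and washed three times with PBS. DCF fluorescence read on a multimode imaging reader and […]. Mean ± SD of three independent experiments.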

RAW 264.7 cells [3] = experiment: TNF-α secretion by ELISA in LPS-stimulated macrophages; details: pre-treatment 24 h, then LPS 1 μg mL^−1 for 4 h; ELISA of supernatant
RAW 264.7 cells [4] = experiment: CCK-8 cell viability
Procedure, shortened: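 Mouse RAW 264.7 macrophages (passage ≤30) grown in DMEM with 10% FBS and 1% antibiotic-antimycotic at 37 °C under 5% CO₂. Seeded at 10⁵ per well and left overnight. Exposed to test compound at 0–200 μM for 24 h. Viability read with a CCK-8 kit as % cell viability; IC50 calculated by curve fitting. Mean ± SD of three independent experiments.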

| Structure (SMILES) | Prevention of LPS-induced IL-6 secretion (RAW 264.7 cells [1]) | inhibition at 25 µM (RAW 264.7 cells [2]) [%] | inhibition at 50 µM (RAW 264.7 cells [2]) [%] | Prevention of LPS-induced TNF-α secretion (RAW 264.7 cells [3]) | Cytotoxicity (in words) (RAW 264.7 cells [4]) |
| --- | --- | --- | --- | --- | --- |
| C=C(C[C@@H]1CCSc2ccc(OC)cc21)c1ccccc1 [3aw] | able to prevent LPS-induced IL-6 secretion |  |  |  |  |
| C=C(C[C@@H]1CCOc2ccccc21)c1ccc(Cl)cc1 [3al] | able to prevent LPS-induced IL-6 secretion |  |  |  |  |
| C=C(C[C@@H]1CCSc2ccc(C)cc21)c1ccccc1 [3ax] |  | 32 | 49 | no effect |  |
| Cc1c(C)c2c(c(C)c1O)CCC(C)(C(=O)O)O2 (centres unmarked) [Trolox, reference compound] |  | -3 | 20 |  |  |
| C=C(C[C@@H]1CCOc2ccccc21)c1ccc(C)cc1 [3aj] | able to prevent LPS-induced IL-6 secretion |  |  |  | little cytotoxicity |
| C=C(C[C@@H]1CCSc2ccccc21)c1ccccc1C [3bd] |  |  | 52 |  |  |
| C=C(C[C@@H]1CCOc2ccc(C)cc21)c1ccccc1 [3ac] |  | -24 | 23 | no effect |  |
| C=C(C[C@@H]1CCOc2ccccc21)c1ccccc1C [3am] |  |  | 29 |  |  |

— publication PMC10580023 (RSC Advances, 2023)
